From ChEMBL document CHEMBL5107974, “Design, synthesis, and biological evaluation of new thalidomide-donepezil hybrids as neuroprotective agents targeting cholinesterases and neuroinflammation” (RSC Med Chem, 2022) come the findings set out here.

Data set [1] addresses Cholinesterase (Equus caballus) (UniProt P81908). As to the kind of experiment: Inhibition of equine serum BuChE using S-butyrylthiocholine iodide as a substrate at 30 uM incubated for 10 mins by DTNB reagent based Ellman's method. The class given is cell-free. The gist of the method:
(§1)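 Ellman method in Tris-HCl 0.02 M pH 7.5 with BSA, inhibitor at 30 uM final, DMSO 0.2% vehicle as negative control. Enzyme (eeAChE or equine serum BuChE) with DTNB preincubated 10 min at room temperature; acetylthiocholine or butyrylthiocholine iodide added, absorbance at 415 nm after 10 min. Activity as % of DMSO control, blank-corrected; triplicate.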
For orientation: In Ellman's method for cholinesterases, released thiocholine reacts with DTNB.

Data set [2] addresses Acetylcholinesterase (Electrophorus electricus) (UniProt O42275). As to the kind of experiment: Inhibition of electric eel AChE using […] as a substrate at 30 uM incubated for 10 mins by DTNB reagent based Ellman's method. The gist of the method: as §1
Data set [3] relates to SH-SY5Y. Put plainly: Cytotoxicity against human SH-SY5Y cells assessed as reduction in cell viability at 80 uM incubated for 24 hrs by MTT assay. The class given is functional. The gist of the method: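 SH-SY5Y cells seeded at 2×10^4 per well, grown 24 h, then treated 24 h at 37 °C (range 2.5–80 uM). MTT 0.5 mg mL-1 in HBSS for 2 h; formazan dissolved in isopropanol, read at 570 nm (reference 690 nm). Viability relative to untreated cells; mean ± SEM of three independent experiments.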
For orientation: Tetrazolium assays rely on reduction of a dye to a coloured formazan, in cell work by metabolically active cells.

The nature of data set [4]: Permeability of compound in PBS buffer at pH 7.4 by PAMPA-BBB assay. In kind it is ADME. The note with it: read-out: permeability. In a few lines: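 PAMPA-BBB: compound dissolved in ethanol, diluted with PBS pH 7.4 and filtered, then added in triplicate to a donor filter coated with porcine brain polar lipid (20 mg/mL in dodecane). Acceptor was PBS pH 7.4:ethanol (70:30). Incubated 2 h 45 min at about 25 °C, humidified. Donor and acceptor concentrations read by UV; compounds classed BBB+ or BBB−.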
On the technique in general: In PAMPA a lipid-coated filter parts donor from acceptor wells.

In data set [5] the test system is THP-1. Put plainly: Anti-inflammatory activity in human THP-1 cells assessed as inhibition of LPS-induced iNOS expression at 10 uM incubated for 24 hrs by RT-PCR analysis. In kind it is functional. In a few lines:
(§2)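 THP-1 monocytes differentiated to microglia-like cells with PMA 5 ng mL-1 for 24 h, then exposed 24 h to LPS 1 ug mL-1 together with compound (10 uM). RNA extracted; expression by quantitative RT-PCR, relative quantification by 2^-ΔΔCt with untreated cells as control. Mean ± SEM of three independent experiments.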

In data set [6] the test system is Rattus norvegicus. Put plainly: Anti-inflammatory activity in LPS-induced Wistar rat assessed as increase in traveled distance at po dosed measured upto 24 hrs by open field test. The class given is functional, organism-based. The gist of the method:
(§3)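 Adult male Wistar rats (n = 7–8 per group), overnight 8 h fast; vehicle or compound by gavage, then LPS or saline intraperitoneally. 2 h after LPS, each rat was placed in the centre of a circular open-field arena and filmed for 5 min. Distance travelled and immobility time were scored by video tracking. Results given as mean ± SEM.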

Data set [7] relates to Rattus norvegicus. Put plainly: Anti-inflammatory activity in LPS-induced Wistar rat assessed as decrease in immobility time at po dosed measured upto 24 hrs by open field test. The class given is functional, organism-based. The gist of the method:
as §3

A further data set deals with Acetylcholinesterase (Electrophorus electricus, UniProt O42275). As to the kind of experiment: Inhibition of electric eel AChE using […] as a substrate incubated for 10 mins by DTNB reagent based Ellman's method.
Data set [8] can be described thus: Permeability of compound in PBS buffer at pH 6.6 by PAMPA-GIT assay. The class given is ADME. In a few lines:
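PAMPA-GIT: 10 μM compound in PBS pH 6.6 as donor, filter coated with soy L-α-phosphatidylcholine (20 mg/mL in dodecane). Acceptor was PBS pH 7.4:DMSO (95:5). Plates shaken at 50 rpm for 8 h at room temperature. Run in triplicate; absorbed fraction (Fa%) classed high, medium or low.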

The test system of data set [9] is Rattus norvegicus. As to the kind of experiment: Anti-inflammatory activity in LPS-induced Wistar rat assessed as increase in food intake at po dosed measured upto 24 hrs. In kind it is functional, organism-based. In a few lines:
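Adult male Wistar rats (n = 7 per group), housed individually; overnight 8 h fast, then food removed 2 h on the test day. Vehicle or compound was given by gavage, then LPS or saline intraperitoneally. Pre-weighed pelleted feed was reintroduced and weighed at 2, 4, 6 and 24 h. Results given as mean ± SEM.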

Data set [10] relates to THP-1. Put plainly: Anti-inflammatory activity in human THP-1 cells assessed as inhibition of LPS-induced IL-1beta expression at 10 uM incubated for 24 hrs by RT-PCR analysis. The class given is functional. In a few lines:
as §2

Data set [11] concerns SH-SY5Y. As to the kind of experiment: Neuronal plasticity in human SH-SY5Y cells assessed as increase in SYP gene expression at 10 uM incubated for 24 hrs by RT-PCR analysis. In kind it is functional, cell-based. In a few lines:
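SH-SY5Y cells grown in DMEM with 10% FBS and differentiated with retinoic acid (10 μM) for 6 days. Compound 10 μM for 24 h. RNA extracted, SYP mRNA measured by quantitative RT-PCR, relative quantity by 2^-ΔΔCt against untreated cells. Three independent experiments, mean ± SEM, Student's t-test.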

Each structure is given as a SMILES string. Active and inactive are the calls of the source. The calls are words filed in the database; no cut-off is given here.

Sequence of Acetylcholinesterase (Electrophorus electricus) (O42275 24-633 limits assumed): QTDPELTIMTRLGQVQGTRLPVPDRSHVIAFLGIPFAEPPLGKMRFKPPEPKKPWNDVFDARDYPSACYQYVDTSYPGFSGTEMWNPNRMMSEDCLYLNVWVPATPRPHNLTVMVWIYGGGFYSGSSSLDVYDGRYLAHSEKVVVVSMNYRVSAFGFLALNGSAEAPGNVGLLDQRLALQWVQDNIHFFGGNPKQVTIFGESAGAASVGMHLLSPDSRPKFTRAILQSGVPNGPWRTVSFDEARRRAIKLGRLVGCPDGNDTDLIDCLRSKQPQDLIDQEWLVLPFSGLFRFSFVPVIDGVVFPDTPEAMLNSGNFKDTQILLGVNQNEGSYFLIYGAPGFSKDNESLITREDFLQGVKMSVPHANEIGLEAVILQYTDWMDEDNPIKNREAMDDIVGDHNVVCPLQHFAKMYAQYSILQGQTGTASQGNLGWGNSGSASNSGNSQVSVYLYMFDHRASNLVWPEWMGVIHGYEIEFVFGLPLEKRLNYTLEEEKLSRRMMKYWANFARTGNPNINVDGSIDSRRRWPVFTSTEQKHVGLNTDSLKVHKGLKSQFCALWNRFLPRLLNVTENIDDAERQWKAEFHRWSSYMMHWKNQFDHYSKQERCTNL
Sequence of Cholinesterase (Equus caballus) (P81908 whole entry): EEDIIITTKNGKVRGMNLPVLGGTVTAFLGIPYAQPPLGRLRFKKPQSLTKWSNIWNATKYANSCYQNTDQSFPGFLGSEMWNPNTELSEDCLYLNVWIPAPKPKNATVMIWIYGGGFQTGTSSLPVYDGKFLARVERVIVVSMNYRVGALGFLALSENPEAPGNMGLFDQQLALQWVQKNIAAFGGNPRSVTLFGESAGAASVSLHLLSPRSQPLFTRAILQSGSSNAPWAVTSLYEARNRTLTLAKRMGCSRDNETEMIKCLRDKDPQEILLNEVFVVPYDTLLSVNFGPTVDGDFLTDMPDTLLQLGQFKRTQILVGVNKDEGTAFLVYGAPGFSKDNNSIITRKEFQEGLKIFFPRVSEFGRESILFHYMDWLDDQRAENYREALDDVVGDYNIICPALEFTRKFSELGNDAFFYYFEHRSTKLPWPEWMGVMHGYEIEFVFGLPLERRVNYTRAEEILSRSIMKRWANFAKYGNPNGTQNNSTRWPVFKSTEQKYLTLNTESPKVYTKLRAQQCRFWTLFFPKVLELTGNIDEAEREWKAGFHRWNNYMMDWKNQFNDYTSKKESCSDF
Sequence of Acetylcholinesterase (O42275 whole entry): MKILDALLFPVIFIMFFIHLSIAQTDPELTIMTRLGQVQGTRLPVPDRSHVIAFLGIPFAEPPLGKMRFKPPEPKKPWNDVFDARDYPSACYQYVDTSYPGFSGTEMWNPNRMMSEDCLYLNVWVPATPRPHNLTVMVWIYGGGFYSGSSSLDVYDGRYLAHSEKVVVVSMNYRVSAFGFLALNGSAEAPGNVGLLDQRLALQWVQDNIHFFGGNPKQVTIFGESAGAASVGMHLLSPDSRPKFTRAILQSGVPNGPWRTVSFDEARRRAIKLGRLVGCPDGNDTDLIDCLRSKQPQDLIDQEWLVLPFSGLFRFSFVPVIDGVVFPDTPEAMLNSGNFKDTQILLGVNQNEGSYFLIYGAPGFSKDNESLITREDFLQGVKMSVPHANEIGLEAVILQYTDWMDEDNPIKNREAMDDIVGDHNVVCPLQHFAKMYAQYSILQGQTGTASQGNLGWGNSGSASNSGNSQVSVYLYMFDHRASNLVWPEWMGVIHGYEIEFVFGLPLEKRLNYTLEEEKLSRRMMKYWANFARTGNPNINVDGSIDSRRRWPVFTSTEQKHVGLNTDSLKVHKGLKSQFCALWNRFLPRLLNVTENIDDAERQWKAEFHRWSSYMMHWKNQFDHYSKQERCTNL

Turning to `O=C(CN1C(=O)c2ccccc2C1=O)N1CCN(c2ccc(Cl)cc2)CC1`, the figures for the inhibition in data set [1] and in [2] were -2.09% and 8.11%, respectively. The Activity in the data set with SH-SY5Y [3] amounted to 50%.
The like results for `O=C(CN1C(=O)c2ccccc2C1=O)N1CCN(c2ncccn2)CC1` were, in that order, -5.36%, 39.6% and 50%.
As for `Cc1ccc(N2CCN(C(=O)CN3C(=O)c4ccccc4C3=O)CC2)cc1`, the inhibition in [1] was determined as 0.3%; in [2], 11.6%.
The like results for `O=C(CN1C(=O)c2ccccc2C1=O)N1CCN(Cc2ccc(Cl)cc2)CC1` were, in that order, 1.26% and 7.82%.
As for `O=C(CN1C(=O)c2ccccc2C1=O)N1CCN(c2ccc([N+](=O)[O-])cc2)CC1`, the inhibition is -4.97% in data set [1] and 16.9% in [2].
In the same order, the values of `O=C(CN1C(=O)c2ccccc2C1=O)N1CCN(Cc2ccc(Br)cc2)CC1` are -1.37% and 8.38%.
For `O=C(CN1C(=O)c2ccccc2C1=O)N1CCN(c2ccncc2)CC1`, the Papp amounted to 13.9 ×10⁻⁶ cm/s in data set [4] and 3.15 ×10⁻⁶ cm/s in data set [8] (read-out: permeability). For the same compound, the inhibition at 10 µM is 43% in the data set with THP-1 [5] and 39% in the data set with THP-1 [10]. In addition, the results for the inhibition in data set [1] and in data set [2] were -4.47% and 85%, respectively. The outcome in the data set with Rattus norvegicus [6], with Rattus norvegicus [7], in the data set with Rattus norvegicus [9] and in the data set with SH-SY5Y [11] was Active. Further, inhibition against Acetylcholinesterase was half-maximal at 3.15 µM (IC50). In addition, the Fa in [8] was 69.8%.
Consider `COc1ccc(CN2CCN(C(=O)CN3C(=O)c4ccccc4C3=O)CC2)cc1`, for which the values for the inhibition in [1] and in [2] were 25.4% and 17.1%, respectively.

In general, inhibition refers to the change of the read-out against control, counted positive when it falls. In general, IC50 refers to the point on the concentration scale where inhibition reaches its midpoint.
